Results published in ChEMBL document CHEMBL1629563, “Pharmacokinetic and safety evaluation of BILR 355, a second-generation nonnucleoside reverse transcriptase inhibitor, in healthy volunteers” (Antimicrob Agents Chemother, 2008).

How the values were obtained:
[1] = Mean residence time in healthy human at 87.5 mg, po administered as single dose coadministered with 100 mg of ritonavir; assay type: ADME, organism-based; settings: in vivo
[2] = Mean residence time in healthy human at 50 mg, po administered as single dose; assay type: ADME, organism-based; settings: in vivo
[3] = test system: Homo sapiens; assay: Toxicity in healthy human assessed as occurrence of nausea at 5 mg, po administered as single dose relative to control; assay type: organism-based; settings: in vivo
[4] = test system: Homo sapiens; assay: Toxicity in healthy human assessed as occurrence of neurological eyelid disorder at 5 mg, po administered as single dose relative to control; assay type: organism-based; settings: in vivo
[5] = AUC (0 to last) in healthy human at 75 mg, po administered as single dose coadministered with 100 mg of ritonavir; assay type: ADME, organism-based; parameters: dose 75 mg, route oral, time 0 - last; settings: plasma
Outline: (§1)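 Healthy male volunteers, fasted. Ritonavir 100 mg given 10 h before and again together with single oral BILR 355 in PEG solution. EDTA plasma sampled predose to 144 h. LC-MS/MS assay after protein precipitation. Noncompartmental analysis, AUC by linear up/log down trapezoidal rule; Vss = CL/F·(MRTp.o. − 1/Ka).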

[6] = test system: Homo sapiens; assay: Apparent oral clearance in healthy human at 75 mg, po administered as single dose; assay type: ADME, organism-based; settings: in vivo
Outline: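 Healthy male volunteers, six active plus two placebo per dose group, single oral dose in PEG solution with 200 ml water after overnight fast; breakfast 60 to 90 min post-dose. EDTA plasma sampled predose to 144 h. Assayed by validated LC-MS/MS after protein precipitation. Noncompartmental analysis, AUC by linear up/log down trapezoidal rule; Vss = CL/F·(MRTp.o. − 1/Ka).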

[7] = Cmax in healthy human at 25 mg, po administered as single dose coadministered with 100 mg of ritonavir by high-pressure liquid chromatography-tandem mass spectrometry/mass spectrometry method; assay type: ADME, organism-based; parameters: dose 25 mg, route oral; settings: in vivo
Outline: (§2)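 Healthy male volunteers, fasted overnight, got one oral dose of BILR 355 in PEG solution with 200 ml water. Ritonavir 100 mg was given 10 h before and again with the dose. Plasma was sampled (EDTA) from predose to 144 h and assayed by validated LC-MS/MS. Cmax and Vz/F came from noncompartmental analysis. Vss/F = CL/F·(MRTp.o. − 1/Ka), with Ka from compartmental modelling.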

[8] = AUC (0 to infinity) in healthy human at 37.5 mg, po administered as single dose coadministered with 100 mg of ritonavir; assay type: ADME, organism-based; parameters: dose 37.5 mg, route oral, time infinity; settings: plasma; outline: as §1
[9] = AUC (0 to last) in healthy human at 12.5 mg, po administered as single dose coadministered with 100 mg of ritonavir; assay type: ADME, organism-based; parameters: dose 12.5 mg, time 0 - last, route oral; settings: plasma; outline: as §1
[10] = test system: Homo sapiens; assay: Ratio of half life in human at 12.5 mg, po in presence of 100 mg of ritonavir to half life in human at 12.5 mg, po; assay type: ADME, organism-based; settings: in vivo
[11] = Renal clearance in healthy human at 50 mg, po administered as single dose by high-pressure liquid chromatography-tandem mass spectrometry/mass spectrometry method; assay type: ADME, organism-based, Kidney; settings: in vivo, read-out: CL_renal (converted)
[12] = test system: Homo sapiens; assay: Toxicity in healthy human assessed as occurrence of abdominal pain at 100 mg, po administered as single dose relative to control; assay type: organism-based, Abdomen; settings: in vivo
[13] = Drug excretion in healthy human urine assessed as unchanged drug at 12.5 mg, po administered as single dose coadministered with 100 mg of ritonavir by high-pressure liquid chromatography-tandem mass spectrometry/mass spectrometry method; assay type: ADME, organism-based; settings: read-out: Drug uptake
Outline: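 Ritonavir 100 mg was given 10 h before and with one oral dose of BILR 355 in PEG solution. Urine was collected by weight as predose blank, then 0-6, 6-24 and 24-72 h, stored at −20°C and assayed by LC-MS/MS. fe = unchanged drug excreted (Ae) as a percentage of dose. Line 50: high-fat breakfast 30 min before dosing.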

[14] = Apparent volume of distribution in terminal phase in healthy human at 5 mg, po administered as single dose; assay type: ADME, organism-based; settings: in vivo, read-out: Vz/F
Outline: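 Single fasting oral dose of BILR 355 in PEG solution with 200 ml tap water, given to healthy males. Standard breakfast came 60-90 min after the dose. EDTA plasma was sampled predose to 144 h, stored below −18°C and assayed by LC-MS/MS after protein precipitation. Noncompartmental analysis gave Vz/F. Vss/F = CL/F·(MRTp.o. − 1/Ka), with Ka from compartmental modelling.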

[15] = test system: Homo sapiens; assay: Ratio of AUC (0 to infinity) in human at 25 mg, po in presence of 100 mg of ritonavir to AUC (0 to infinity) in human at 25 mg, po; assay type: ADME, organism-based; settings: in vivo
[16] = test system: Homo sapiens; assay: Toxicity in healthy human assessed as occurrence of fatigue at 5 mg, po administered as single dose coadministered with 100 mg of ritonavir; assay type: organism-based; settings: in vivo
[17] = Apparent volume of distribution in terminal phase in healthy human at 75 mg, po administered as single dose coadministered with 100 mg of ritonavir; assay type: ADME, organism-based; settings: in vivo, read-out: Vz/F; outline: as §2
[18] = Apparent oral clearance in healthy human at 75 mg, po administered as single dose coadministered with 100 mg of ritonavir; assay type: ADME, organism-based; settings: in vivo; outline: as §1
[19] = Tmax in healthy human at 25 mg, po administered as single dose coadministered with 100 mg of ritonavir; assay type: ADME, organism-based; settings: in vivo
[20] = test system: Homo sapiens; assay: Toxicity in healthy human assessed as occurrence of headache at 12.5 mg, po administered as single dose relative to control; assay type: organism-based; settings: in vivo
[21] = test system: Homo sapiens; assay: Toxicity in healthy human assessed as occurrence of diarrhea at 5 mg, po administered as single dose coadministered with 100 mg of ritonavir; assay type: organism-based; settings: in vivo
[22] = Renal clearance in healthy human at 75 mg, po administered as single dose by high-pressure liquid chromatography-tandem mass spectrometry/mass spectrometry method; assay type: ADME, organism-based, Kidney; settings: in vivo, read-out: CL_renal (converted)
[23] = test system: Homo sapiens; assay: Toxicity in healthy human assessed as occurrence of headache at 75 mg, po administered as single dose relative to control; assay type: organism-based; settings: in vivo
[24] = Renal clearance in high fat fed healthy human at 50 mg, po administered as single dose coadministered with 100 mg of ritonavir by high-pressure liquid chromatography-tandem mass spectrometry/mass spectrometry method; assay type: ADME, organism-based, Kidney; settings: in vivo, read-out: CL_renal (converted)
[25] = Apparent oral clearance in healthy human at 50 mg, po administered as single dose coadministered with 100 mg of ritonavir; assay type: ADME, organism-based; settings: in vivo; outline: as §1
[26] = Renal clearance in healthy human at 100 mg, po administered as single dose by high-pressure liquid chromatography-tandem mass spectrometry/mass spectrometry method; assay type: ADME, organism-based, Kidney; settings: in vivo, read-out: CL_renal (converted)
[27] = Apparent oral clearance in healthy human at 62.5 mg, po administered as single dose coadministered with 100 mg of ritonavir; assay type: ADME, organism-based; settings: in vivo; outline: as §1
[28] = test system: Homo sapiens; assay: Toxicity in healthy human assessed as occurrence of nausea at 50 mg, po administered as single dose relative to control; assay type: organism-based; settings: in vivo
[29] = test system: Homo sapiens; assay: Toxicity in healthy human assessed as occurrence of constipation at 50 mg, po administered as single dose relative to control; assay type: organism-based; settings: in vivo
[30] = Apparent oral clearance in healthy human at 5 mg, po administered as single dose coadministered with 100 mg of ritonavir; assay type: ADME, organism-based; settings: in vivo; outline: as §1
[31] = Mean residence time in healthy human at 5 mg, po administered as single dose coadministered with 100 mg of ritonavir; assay type: ADME, organism-based; settings: in vivo

MRT [1]: 14.6 h
MRT [2]: 3.2 h
AUC(0-t) [5]: 12100 ng·h/mL
CL/F [6]: 272 L/h
Cmax [7]: 226 ng/mL
AUC(0-inf) [8]: 5960 ng·h/mL
AUC(0-t) [9]: 1680 ng·h/mL
Ratio [10]: 3.9
CL renal [11]: 9.15 mL/min
dose excreted [13]: 6.37%
Vd/F [14]: 956 L
Ratio [15]: 31.1
Vd/F [17]: 108 L
CL/F [18]: 106 mL/min
Tmax [19]: 1.75 h
CL renal [22]: 10.2 mL/min
CL renal [24]: 4.98 mL/min
CL/F [25]: 131 mL/min
CL renal [26]: 9.85 mL/min
CL/F [27]: 141 mL/min
CL/F [30]: 122 mL/min
MRT [31]: 24.8 h
Structure (SMILES): CCN1c2ncc(CCOc3cc[n+]([O-])c4ccccc34)cc2C(=O)N(C)c2cccnc21 [BILR 355]
Activity [3]: 0%
Activity [4]: 0%
Activity [12]: 0%
Activity [16]: 0%
Activity [20]: 0%
Activity [21]: 0%
Activity [23]: 0%
Activity [28]: 0%
Activity [29]: 0%
